According to ChEMBL document CHEMBL2311397, “Design and synthesis of cyclopropylamide analogues of combretastatin-A4 as novel microtubule-stabilizing agents” (J Med Chem, 2013):

Key:
Format in all cases: functional, cell-based
HeLa = experiment: Cytotoxicity against human HeLa cells after 48 hrs by MTT assay
How it was run: (§1)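 Log-phase cells (40000–50000 cells/mL) grown in DMEM with 10% fetal calf serum (5% CO2, 37 °C) and exposed 48 h to five concentrations, 3–5 replicates. Read-out was MTT with absorbance at 570 nm; IC50 reported as mean ± SD of three independent experiments. Resistant A549 and HeLa sublines were made by stepwise paclitaxel selection; resistance index = IC50(resistant)/IC50(sensitive).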

A549 = experiment: Cytotoxicity against human A549 cells after 48 hrs by MTT assay; how it was run: as §1
K562 = experiment: Cytotoxicity against human K562 cells after 48 hrs by MTT assay; how it was run: as §1
SW480 = experiment: Cytotoxicity against human SW480 cells after 48 hrs by MTT assay; how it was run: as §1
[1] = Cytotoxicity against human QGY cells after 48 hrs by MTT assay; how it was run: as §1

Row | Compound | IC50 (HeLa; hela) | IC50 (A549; a549) | IC50 (K562; k562) | IC50 (SW480; sw480) | IC50 ([1]; qgy) | IC50 (HeLa; Homo sapiens, HeLa, 48 h) | IC50 (A549; Homo sapiens, A549, 48 h) | IC50 (K562; Homo sapiens, K562, 48 h) | IC50 (SW480; Homo sapiens, SW480, 48 h) | IC50 ([1]; Homo sapiens, QGY, 48 h)
1 | CCOC(=O)C1(C(=O)Nc2cccc(Cl)c2)CC1c1cc(OC)c(OC)c(OC)c1 (stereo in doubt; trans) | > 100 µM | 45.2 µM | > 100 µM | 28.7 µM | > 100 µM | – | – | – | – | –
2 | COc1ccc(/C=C\c2cc(OC)c(OC)c(OC)c2)cc1O [COMBRETASTATIN A4] | – | – | – | – | – | 0.0021 µM | 0.0056 µM | 0.0048 µM | 0.0182 µM | 0.0265 µM
3 | O=c1[nH]cc(F)c(=O)[nH]1 [FLUOROURACIL] | – | – | – | – | – | 143 µM | 56 µM | 114 µM | 158 µM | 126 µM
4 | COc1cc([C@H]2C[C@@]2(CO)C(=O)Nc2ccccc2)cc(OC)c1OC | – | – | – | – | – | > 100 µM | > 100 µM | > 100 µM | > 100 µM | > 100 µM
5 | CCOC(=O)C1(C(=O)NCc2ccc(F)cc2)CC1c1cc(OC)c(OC)c(OC)c1 (trans isomer) | 27.8 µM | 34.1 µM | 43.1 µM | 28.4 µM | > 100 µM | – | – | – | – | –
6 | CCOC(=O)C1(C(=O)Nc2cccc([N+](=O)[O-])c2)CC1c1cc(OC)c(OC)c(OC)c1 (stereo in doubt; cis) | – | – | – | > 100 µM | – | 59.4 µM | 76.4 µM | > 100 µM | – | > 100 µM
7 | CCOC(=O)[C@]1(C(=O)NCc2ccc(C)cc2)C[C@@H]1c1cc(OC)c(OC)c(OC)c1 | – | – | – | – | – | > 100 µM | 34.9 µM | 20.4 µM | > 100 µM | > 100 µM
8 | CCOC(=O)C1(C(=O)Nc2ccccc2)CC1c1cc(OC)c(OC)c(OC)c1 (trans isomer) | – | 48.6 µM | – | > 100 µM | > 100 µM | – | – | – | – | –
9 | CCOC(=O)[C@@]1(C(=O)NCc2ccc(C)cc2)C[C@@H]1c1cc(OC)c(OC)c(OC)c1 | – | – | – | – | – | > 100 µM | > 100 µM | > 100 µM | > 100 µM | > 100 µM
10 | CCOC(=O)[C@@]1(C(=O)NCc2ccc(C)cc2)C[C@H]1c1cc(OC)c(OC)c(OC)c1 | – | – | – | – | – | 19.7 µM | 17.1 µM | > 100 µM | > 100 µM | 26.4 µM
11 | CCOC(=O)C1(C(=O)Nc2ccccc2Cl)CC1c1cc(OC)c(OC)c(OC)c1 (stereo in doubt; cis) | 22.1 µM | – | 41.4 µM | 27.2 µM | – | – | 18 µM | – | – | 36.1 µM
12 | COc1cc([C@H]2C[C@@]2(CO)C(=O)NCc2ccc(C)cc2)cc(OC)c1OC | – | – | – | – | – | > 100 µM | 63.8 µM | > 100 µM | > 100 µM | > 100 µM
13 | CCOC(=O)C1(C(=O)Nc2ccccc2[N+](=O)[O-])CC1c1cc(OC)c(OC)c(OC)c1 (trans isomer) | 35.1 µM | 30.9 µM | > 100 µM | 31.8 µM | > 100 µM | – | – | – | – | –
14 | CCOC(=O)[C@]1(C(=O)Nc2ccccc2Cl)C[C@@H]1c1cc(OC)c(OC)c(OC)c1 | – | – | – | – | – | > 100 µM | 50.9 µM | 19.5 µM | > 100 µM | 34.7 µM
15 | CCOC(=O)C1(C(=O)NCc2ccc(OC)cc2)CC1c1cc(OC)c(OC)c(OC)c1 (trans isomer) | – | 73.8 µM | – | – | – | – | – | – | – | –
16 | CCOC(=O)C1(C(=O)Nc2cccc([N+](=O)[O-])c2)CC1c1cc(OC)c(OC)c(OC)c1 (stereo in doubt; trans) | > 100 µM | 80.3 µM | – | 49.5 µM | – | – | – | – | – | –
17 | CCOC(=O)C1(C(=O)NCc2ccc(C)cc2)CC1c1cc(OC)c(OC)c(OC)c1 (trans isomer) | 25.6 µM | 21.4 µM | – | > 100 µM | 37.9 µM | – | – | – | – | –
18 | CCOC(=O)C1(C(=O)NCCc2ccc(F)cc2)CC1c1cc(OC)c(OC)c(OC)c1 (trans isomer) | 35 µM | > 100 µM | – | 40.3 µM | – | – | – | – | – | –
19 | CCOC(=O)C1(C(=O)Nc2ccc(OC)cc2)CC1c1cc(OC)c(OC)c(OC)c1 (stereo in doubt) | > 100 µM | > 100 µM | – | > 100 µM | > 100 µM | – | – | – | – | –
20 | CCOC(=O)C1(C(=O)NCc2ccccc2)CC1c1cc(OC)c(OC)c(OC)c1 (trans isomer) | 76.3 µM | > 100 µM | – | > 100 µM | – | – | – | – | – | –
